Data taken from ChEMBL document CHEMBL1926589, “2-Anilinonicotinyl linked 2-aminobenzothiazoles and [1,2,4]triazolo[1,5-b] [1,2,4]benzothiadiazine conjugates as potential mitochondrial apoptotic inducers” (Bioorg Med Chem, 2011).
pIC50: −log10 of the molar value. The source made the active and inactive calls. No cut-off for these calls is given here.

Test system: IMR-32
Test: Growth inhibition of human IMR32 cells at 10 uM by sulforhodamine B assay
Assay type: functional
Conditions: read-out: GI
Outline: (§1)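 Single-dose 10 µM screen by sulforhodamine B assay, reported as percent inhibition of cell proliferation. Cells grown in medium with 10% heat-inactivated FBS at 37 °C, 5% CO2, and treated at about 70% confluence or in log phase. Compounds dissolved in DMSO; controls received vehicle (<0.5% v/v).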

Row | SMILES | inhibition of growth at 10 µM [%]
1 | CN1c2ccccc2S(=O)(=O)n2nc(-c3cccnc3Nc3ccc(Cl)cc3Cl)nc21 | 47

Test system: SK-N-SH
Test: Growth inhibition of human SK-N-SH cells at 10 uM by sulforhodamine B assay
Assay type: functional
Conditions: read-out: GI
Outline: as §1

Row | SMILES | inhibition of growth at 10 µM [%]
2 | CN1c2ccccc2S(=O)(=O)n2nc(-c3cccnc3Nc3ccc(Cl)cc3Cl)nc21 | 16

Test system: SiHa
Test: Growth inhibition of human SiHa cells at 10 uM by sulforhodamine B assay
Assay type: functional
Conditions: read-out: GI
Outline: as §1

Row | SMILES | inhibition of growth at 10 µM [%]
3 | CN1c2ccccc2S(=O)(=O)n2nc(-c3cccnc3Nc3ccc(Cl)cc3Cl)nc21 | 13

Test system: SW-620
Test: Growth inhibition of human SW620 cells at 10 uM by sulforhodamine B assay
Assay type: functional
Conditions: read-out: GI
Outline: as §1

Row | SMILES | inhibition of growth at 10 µM [%]
4 | CN1c2ccccc2S(=O)(=O)n2nc(-c3cccnc3Nc3ccc(Cl)cc3Cl)nc21 | 62

Test system: HCT-15
Test: Growth inhibition of human HCT15 cells at 10 uM by sulforhodamine B assay
Assay type: functional
Conditions: read-out: GI
Outline: as §1

Row | SMILES | inhibition of growth at 10 µM [%]
5 | CN1c2ccccc2S(=O)(=O)n2nc(-c3cccnc3Nc3ccc(Cl)cc3Cl)nc21 | 27

Test system: not listed separately
Test: Growth inhibition of human 502713 cells at 10 uM by sulforhodamine B assay
Assay type: functional
Conditions: read-out: GI
Outline: as §1

Row | SMILES | inhibition of growth at 10 µM [%]
6 | CN1c2ccccc2S(=O)(=O)n2nc(-c3cccnc3Nc3ccc(Cl)cc3Cl)nc21 | 49

Test system: DU-145
Test: Growth inhibition of human DU145 cells at 10 uM by sulforhodamine B assay
Assay type: functional
Conditions: read-out: GI
Outline: as §1

Row | SMILES | inhibition of growth at 10 µM [%]
7 | CN1c2ccccc2S(=O)(=O)n2nc(-c3cccnc3Nc3ccc(Cl)cc3Cl)nc21 | 11

Test system: A549
Test: Growth inhibition of human A549 cells at 10 uM by sulforhodamine B assay
Assay type: functional
Conditions: read-out: GI
Outline: as §1

Row | SMILES | inhibition of growth at 10 µM [%]
8 | CN1c2ccccc2S(=O)(=O)n2nc(-c3cccnc3Nc3ccc(Cl)cc3Cl)nc21 | 15

Test system: HEp-2
Test: Growth inhibition of human Hep2 cells at 10 uM by sulforhodamine B assay
Assay type: functional
Conditions: read-out: GI
Outline: as §1

Row | SMILES | inhibition of growth at 10 µM [%]
9 | CN1c2ccccc2S(=O)(=O)n2nc(-c3cccnc3Nc3ccc(Cl)cc3Cl)nc21 | 0

Test system: OVCAR-5
Test: Growth inhibition of human OVCAR5 cells at 10 uM by sulforhodamine B assay
Assay type: functional
Conditions: read-out: GI
Outline: as §1

Row | SMILES | inhibition of growth at 10 µM [%]
10 | CN1c2ccccc2S(=O)(=O)n2nc(-c3cccnc3Nc3ccc(Cl)cc3Cl)nc21 | 23

Test system: HL-60
Test: Growth inhibition of human HL60 cells after 48 hrs by MTT assay
Assay type: functional, cell-based
Conditions: HL-60, 48 h

Row | SMILES | pIC50
11 | CN1c2ccccc2S(=O)(=O)n2nc(-c3cccnc3Nc3ccc(Cl)cc3Cl)nc21 | 6.19

Test system: SiHa
Test: Growth inhibition of human SiHa cells after 48 hrs by MTT assay
Assay type: functional, cell-based
Conditions: not given

Row | SMILES | pIC50
12 | CN1c2ccccc2S(=O)(=O)n2nc(-c3cccnc3Nc3ccc(Cl)cc3Cl)nc21 | < 4.30

Test system: CV-1
Test: Growth inhibition of african green monkey CV1 cells after 48 hrs by MTT assay
Assay type: cell-based
Conditions: Chlorocebus aethiops, CV-1, 48 h

Row | SMILES | pIC50
13 | CN1c2ccccc2S(=O)(=O)n2nc(-c3cccnc3Nc3ccc(Cl)cc3Cl)nc21 | < 4.00

Test system: not listed separately
Test: Therapeutic ratio of IC50 for african green monkey CV1 cells to IC50 for human HL60 cells
Assay type: ADME, cell-based, HL-60
Conditions: CV1 cells and HL60 cells, read-out: Ratio IC50

Row | SMILES | selectivity ratio
14 | CN1c2ccccc2S(=O)(=O)n2nc(-c3cccnc3Nc3ccc(Cl)cc3Cl)nc21 | > 156

Test system: HL-60
Test: Induction of apoptosis in human HL60 cells assessed as early apoptotic cells at 1 uM after 24 hrs using Annexin V-FITC and propidium iodide staining by flow cytometry relative to control
Assay type: functional
Conditions: not given
Outline: (§2)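 HL-60 cells (1 x 10^5 per 1.5 mL) treated 24 h, washed twice in PBS and stained in binding buffer with annexin V-FITC and PI. Flow cytometry with FITC in FL-1 (530 nm) and PI in FL-2 (585 nm), using quadrant statistics: lower right taken as apoptotic, upper right as post-apoptotic necrotic. Representative of three independent experiments.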

Row | SMILES | Activity [%]
15 | CN1c2ccccc2S(=O)(=O)n2nc(-c3cccnc3Nc3ccc(Cl)cc3Cl)nc21 | 7

Test system: HL-60
Test: Induction of apoptosis in human HL60 cells assessed as non-viable necrotic cells at 1 uM after 24 hrs using Annexin V-FITC and propidium iodide staining by flow cytometry relative to control
Assay type: functional
Conditions: not given
Outline: as §2

Row | SMILES | Activity [%]
16 | CN1c2ccccc2S(=O)(=O)n2nc(-c3cccnc3Nc3ccc(Cl)cc3Cl)nc21 | 13

Test system: HL-60
Test: Induction of apoptosis in human HL60 cells assessed as late apoptotic cells at 1 uM after 24 hrs using Annexin V-FITC and propidium iodide staining by flow cytometry relative to control
Assay type: functional
Conditions: not given
Outline: as §2

Row | SMILES | Activity [%]
17 | CN1c2ccccc2S(=O)(=O)n2nc(-c3cccnc3Nc3ccc(Cl)cc3Cl)nc21 | 3

Test system: HL-60
Test: Induction of apoptosis in human HL60 cells assessed as caspase3 activation using DEVD-AFC as substrate at 1 uM after 24 hrs by fluorimetry relative to control
Assay type: functional
Conditions: not given
Outline: (§3)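 HL-60 cells (2 x 10^6) treated 24 h, washed and lysed. Caspase-3, -8 and -9 activities in lysates measured fluorometrically with a commercial caspase fluorescent assay kit. Two independent experiments, each in duplicate.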

Row | SMILES | Activity
18 | CN1c2ccccc2S(=O)(=O)n2nc(-c3cccnc3Nc3ccc(Cl)cc3Cl)nc21 | inactive

Test system: HL-60
Test: Induction of apoptosis in human HL60 cells assessed as caspase8 activation using IETD-AFC as substrate at 1 uM after 24 hrs by fluorimetry relative to control
Assay type: functional
Conditions: not given
Outline: as §3

Row | SMILES | Activity
19 | CN1c2ccccc2S(=O)(=O)n2nc(-c3cccnc3Nc3ccc(Cl)cc3Cl)nc21 | inactive

Test system: HL-60
Test: Induction of apoptosis in human HL60 cells assessed as caspase9 activation using LEHD-AMC as substrate at 1 uM after 24 hrs by fluorimetry relative to control
Assay type: functional
Conditions: not given
Outline: as §3

Row | SMILES | Activity
20 | CN1c2ccccc2S(=O)(=O)n2nc(-c3cccnc3Nc3ccc(Cl)cc3Cl)nc21 | inactive

Test system: HL-60
Test: Induction of apoptosis in human HL60 cells assessed as DNA ladder formation at 1 uM after 24 hrs by agarose gel electrophoresis
Assay type: functional, cell-based
Conditions: not given
Outline: (§4)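 Cells treated 24 h, then 2 x 10^6 cells lysed (Triton X-100 buffer, pH 8.0) with RNase at 37 °C for 90 min and proteinase-K at 50 °C for 1 h. DNA phenol/chloroform-extracted and ethanol-precipitated, then run on 1.8% agarose at 50 V for 1.5 h in TAE. Ladders viewed under UV.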

Row | SMILES | Activity
21 | CN1c2ccccc2S(=O)(=O)n2nc(-c3cccnc3Nc3ccc(Cl)cc3Cl)nc21 | Active

Test system: HL-60
Test: Induction of apoptosis in human HL60 cells assessed as DNA ladder formation at 10 uM after 24 hrs by agarose gel electrophoresis
Assay type: functional, cell-based
Conditions: not given
Outline: as §4

Row | SMILES | Activity
22 | CN1c2ccccc2S(=O)(=O)n2nc(-c3cccnc3Nc3ccc(Cl)cc3Cl)nc21 | Active

Test system: SiHa
Test: Induction of apoptosis in human SiHa cells assessed as DNA ladder formation at 10 uM after 24 hrs by agarose gel electrophoresis
Assay type: functional, cell-based
Conditions: not given
Outline: as §4

Row | SMILES | Activity
23 | CN1c2ccccc2S(=O)(=O)n2nc(-c3cccnc3Nc3ccc(Cl)cc3Cl)nc21 | inactive

Test system: HeLa
Test: Induction of apoptosis in human HeLa cells assessed as DNA ladder formation at 10 uM after 24 hrs by agarose gel electrophoresis
Assay type: functional, cell-based
Conditions: not given
Outline: as §4

Row | SMILES | Activity
24 | CN1c2ccccc2S(=O)(=O)n2nc(-c3cccnc3Nc3ccc(Cl)cc3Cl)nc21 | inactive

Test system: HL-60
Test: Cell cycle arrest in human HL60 cells assessed as accumulation at sub-G0 phase measuring DNA damage at 1 uM after 24 hrs using propidium iodide staining by flow cytometry (reference value: 1%)
Assay type: functional
Conditions: not given
Outline: (§5)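 HL-60 cells (1 x 10^5 per 1.5 mL) treated 24 h, then fixed in 70% cold ethanol at −20 °C overnight. RNase digestion (400 µg/ml) at 37 °C for 45 min, then propidium iodide (10 µg/ml) for 30 min. Flow cytometry on 10,000 events, FL2-A vs FL2-W, with doublet discrimination. Sub-G0 (hypodiploid) peak taken as apoptotic cells. Mean ± SD of three independent experiments.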

Row | SMILES | Activity [%]
25 | CN1c2ccccc2S(=O)(=O)n2nc(-c3cccnc3Nc3ccc(Cl)cc3Cl)nc21 | 20

Test system: HL-60
Test: Cell cycle arrest in human HL60 cells assessed as accumulation at G1 phase at 1 uM after 24 hrs using propidium iodide staining by flow cytometry
Assay type: functional, cell-based
Conditions: not given
Outline: as §5

Row | SMILES | Activity
26 | CN1c2ccccc2S(=O)(=O)n2nc(-c3cccnc3Nc3ccc(Cl)cc3Cl)nc21 | inactive

Test system: HL-60
Test: Cell cycle arrest in human HL60 cells assessed as accumulation at S phase at 1 uM after 24 hrs using propidium iodide staining by flow cytometry
Assay type: functional, cell-based
Conditions: not given
Outline: as §5

Row | SMILES | Activity
27 | CN1c2ccccc2S(=O)(=O)n2nc(-c3cccnc3Nc3ccc(Cl)cc3Cl)nc21 | inactive

Test system: HL-60
Test: Cell cycle arrest in human HL60 cells assessed as accumulation at G2/M phase at 1 uM after 24 hrs using propidium iodide staining by flow cytometry
Assay type: functional, cell-based
Conditions: not given
Outline: as §5

Row | SMILES | Activity
28 | CN1c2ccccc2S(=O)(=O)n2nc(-c3cccnc3Nc3ccc(Cl)cc3Cl)nc21 | inactive

Test system: HL-60
Test: Induction of apoptosis in human HL60 cells assessed as increase of reactive oxygen species level at 1 uM after 24 hrs using DCFH-DA fluorescent dye based flow cytometric analysis relative to control
Assay type: functional
Conditions: not given
Outline: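 HL-60 cells (1 x 10^5 per 1.5 mL) treated 24 h, then loaded with 10 µM H2DCFDA for 30 min at 37 °C. Washed twice in PBS and read in FL-1 (530 nm). Percentage of DCF-positive cells determined; mean ± SD of three experiments.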

Row | SMILES | Activity
29 | CN1c2ccccc2S(=O)(=O)n2nc(-c3cccnc3Nc3ccc(Cl)cc3Cl)nc21 | inactive

Test system: HL-60
Test: Induction of NO production in human HL60 cells at 1 uM after 24 hrs using DAF-2DA fluorescent dye based flow cytometric analysis
Assay type: functional, cell-based
Conditions: not given
Outline: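 HL-60 cells (1 x 10^5 per 1.5 mL) preloaded 30 min with 10 µM DAF-2-DA before treatment. After 24 h exposure, cells were washed and read by flow cytometry in FL-1 as NO-positive population. Mean ± SD of three independent experiments.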

Row | SMILES | Activity
30 | CN1c2ccccc2S(=O)(=O)n2nc(-c3cccnc3Nc3ccc(Cl)cc3Cl)nc21 | inactive

Test system: HL-60
Test: Inhibition of NF-kappaB expression in human HL60 cells at 1 uM after 24 hrs by Western blotting
Assay type: functional, cell-based
Conditions: not given
Outline: (§6)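 HL-60 cells treated 24 h and lysed in RIPA buffer on ice; protein measured by Bradford against a BSA standard. 50 µg resolved by SDS-PAGE and transferred to PVDF, blocked in 5% milk/TBST, then primary antibodies 1:1000 for 2 h and HRP secondary 1:1000 for 1 h. ECL detection with β-actin as loading control; bands quantified by densitometry.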

Row | SMILES | inhibition
31 | CN1c2ccccc2S(=O)(=O)n2nc(-c3cccnc3Nc3ccc(Cl)cc3Cl)nc21 | inactive

Test system: HL-60
Test: Inhibition of survivin expression in human HL60 cells at 1 uM after 24 hrs by Western blotting
Assay type: functional, cell-based
Conditions: not given
Outline: as §6

Row | SMILES | inhibition
32 | CN1c2ccccc2S(=O)(=O)n2nc(-c3cccnc3Nc3ccc(Cl)cc3Cl)nc21 | Active

Test system: HL-60
Test: Induction of apoptosis in human HL60 cells assessed as PARP cleavage at 1 uM after 24 hrs by Western blotting
Assay type: functional, cell-based
Conditions: not given
Outline: as §6

Row | SMILES | Activity
33 | CN1c2ccccc2S(=O)(=O)n2nc(-c3cccnc3Nc3ccc(Cl)cc3Cl)nc21 | Active

Test system: HL-60
Test: Inhibition of Bcl-2 expression in human HL60 cells at 1 uM after 24 hrs by Western blotting
Assay type: functional, cell-based
Conditions: not given
Outline: as §6

Row | SMILES | inhibition
34 | CN1c2ccccc2S(=O)(=O)n2nc(-c3cccnc3Nc3ccc(Cl)cc3Cl)nc21 | inactive
